Results: ChEMBL document CHEMBL4196248, “Callyspongidic Acids: Amphiphilic Diacids from the Tropical Eastern Pacific Sponge Callyspongia cf. californica” (J Nat Prod, 2018)
Active and inactive are the calls of the source. The rule behind the calls is not given here.

What was measured:
Candida albicans [1] = assay: Antimicrobial activity against Candida albicans ATCC 64124 at 32 ug/ml measured after 20 hrs by spectrophotometric method; format: functional, organism-based
Outline: (§1)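 Whole-cell growth-inhibition panel: Gram-negative E. coli ATCC25922, K. pneumoniae ATCC700603, P. aeruginosa PAO1 and A. baumannii CL5973, plus fungi A. fumigatus ATCC46645 and C. albicans ATCC64124. Method follows earlier-described protocols. Highest concentration tested 32 μg/mL.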

Acinetobacter baumannii [2] = assay: Antimicrobial activity against Acinetobacter baumannii CL5973 at 32 ug/ml measured after 20 hrs by spectrophotometric method; format: functional, organism-based; outline: as §1
A2058 = assay: Cytotoxicity against human A2058 cells measured after 24 hrs by MTT assay; format: functional, cell-based; details: A2058, 24 h
Outline: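 Human-derived A2058 epithelial melanoma cells, run alongside a panel of other human tumour lines by a previously reported protocol; IC50 values derived.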

Klebsiella pneumoniae [3] = assay: Antimicrobial activity against Klebsiella pneumoniae ATCC 700603 at 32 ug/ml measured after 20 hrs by spectrophotometric method; format: functional, organism-based; outline: as §1
Staphylococcus aureus [4] = assay: Antimicrobial activity against methicillin-resistant Staphylococcus aureus MB5393 at 32 ug/ml measured after 20 hrs by spectrophotometric method; format: functional, organism-based
Staphylococcus aureus [5] = assay: Antimicrobial activity against methicillin-sensitive Staphylococcus aureus ATCC 29213 at 32 ug/ml measured after 20 hrs by spectrophotometric method; format: functional, organism-based
Escherichia coli [6] = assay: Antimicrobial activity against Escherichia coli ATCC 25922 at 32 ug/ml measured after 20 hrs by spectrophotometric method; format: functional, organism-based; outline: as §1
Aspergillus fumigatus [7] = assay: Antimicrobial activity against Aspergillus fumigatus ATCC 46645 at 32 ug/ml measured after 30 hrs by resazurin dye based assay; format: functional, organism-based; outline: as §1
Pseudomonas aeruginosa [8] = assay: Antimicrobial activity against Pseudomonas aeruginosa PAO1 at 32 ug/ml measured after 20 hrs by spectrophotometric method; format: functional, organism-based; outline: as §1
Candida albicans [9] = assay: Antimicrobial activity against Candida albicans ATCC 64124 at 4 ug/ml measured after 20 hrs by spectrophotometric method; format: functional, organism-based
Staphylococcus aureus [10] = assay: Antimicrobial activity against methicillin-resistant Staphylococcus aureus MB5393 at 4 ug/ml measured after 20 hrs by spectrophotometric method; format: functional, organism-based
Staphylococcus aureus [11] = assay: Antimicrobial activity against methicillin-sensitive Staphylococcus aureus ATCC 29213 at 4 ug/ml measured after 20 hrs by spectrophotometric method; format: functional, organism-based
Aspergillus fumigatus [12] = assay: Antimicrobial activity against Aspergillus fumigatus ATCC 46645 at 4 ug/ml measured after 30 hrs by resazurin dye based assay; format: functional, organism-based
Pseudomonas aeruginosa [13] = assay: Antimicrobial activity against Pseudomonas aeruginosa PAO1 at 4 ug/ml measured after 20 hrs by spectrophotometric method; format: functional, organism-based
Escherichia coli [14] = assay: Antimicrobial activity against Escherichia coli ATCC 25922 at 4 ug/ml measured after 20 hrs by spectrophotometric method; format: functional, organism-based
Acinetobacter baumannii [15] = assay: Antimicrobial activity against Acinetobacter baumannii CL5973 at 4 ug/ml measured after 20 hrs by spectrophotometric method; format: functional, organism-based
Klebsiella pneumoniae [16] = assay: Antimicrobial activity against Klebsiella pneumoniae ATCC 700603 at 4 ug/ml measured after 20 hrs by spectrophotometric method; format: functional, organism-based

For `CCCCCC/C=C\CCCC[C@H](C(=O)O)[C@@](O)(Cc1ccc(O)cc1)C(=O)O`, the Activity (Candida albicans [1]) was “inactive”, the Activity (Acinetobacter baumannii [2]) was “inactive” and the IC50 (A2058) was greater than 30 µM. For the same molecule, the Activity (Klebsiella pneumoniae [3]) was “inactive”, the Activity (Staphylococcus aureus [4]) was “inactive” and the Activity (Staphylococcus aureus [5]) was “inactive”. The Activity (Escherichia coli [6]) was “inactive”, the Activity (Aspergillus fumigatus [7]) was “inactive” and the Activity (Pseudomonas aeruginosa [8]) was “inactive”.

In the case of `CCCCCCCCCCCC[C@H](C(=O)O)[C@@](O)(Cc1ccc(O)cc1)C(=O)O`, the Activity (Candida albicans [1]) is reported as “inactive”, the Activity (Acinetobacter baumannii [2]) is reported as “inactive” and the IC50 (A2058) is reported as 30 µM. For the same molecule, the Activity (Klebsiella pneumoniae [3]) was “inactive”, the Activity (Staphylococcus aureus [4]) was “inactive” and the Activity (Staphylococcus aureus [5]) was “inactive”. The Activity (Escherichia coli [6]) was “inactive”, the Activity (Aspergillus fumigatus [7]) was “inactive” and the Activity (Pseudomonas aeruginosa [8]) was “inactive”.

In the case of `CCCCCCCCCC[C@H](C(=O)O)[C@@](O)(Cc1ccc(O)cc1)C(=O)O`, the Activity (Candida albicans [1]) is reported as “inactive”, the Activity (Acinetobacter baumannii [2]) is reported as “inactive” and the IC50 (A2058) is reported as 26 µM. The Activity (Klebsiella pneumoniae [3]) was “inactive”, the Activity (Staphylococcus aureus [4]) was “inactive” and the Activity (Staphylococcus aureus [5]) was “inactive”. The Activity (Escherichia coli [6]) was “inactive”, the Activity (Aspergillus fumigatus [7]) was “inactive” and the Activity (Pseudomonas aeruginosa [8]) was “inactive”.

In the case of `CCCCCCCCCCC[C@H](C(=O)O)[C@@](O)(Cc1ccc(O)cc1)C(=O)O`, the Activity (Candida albicans [9]) is reported as “inactive”, the Activity (Staphylococcus aureus [10]) is reported as “inactive” and the IC50 (A2058) is reported as 3.2 µM. For the same molecule, the Activity (Staphylococcus aureus [11]) was “inactive”, the Activity (Aspergillus fumigatus [12]) was “inactive” and the Activity (Pseudomonas aeruginosa [13]) was “inactive”. For the same molecule, the Activity (Escherichia coli [14]) was “inactive”, the Activity (Acinetobacter baumannii [15]) was “inactive” and the Activity (Klebsiella pneumoniae [16]) was “inactive”.
